Here are results for 1 compound from ChEMBL document CHEMBL4052637, “Discovery and Characterization of R/S-N-3-Cyanophenyl-N'-(6-tert-butoxycarbonylamino-3,4-dihydro-2,2-dimethyl-2H-1-benzopyran-4-yl)urea, a New Histone Deacetylase Class III Inhibitor Exerting Antiproliferative Activity against Cancer Cell Lines” (J Med Chem, 2017).

Test [1] concerns the target T1, NAD-dependent protein deacetylase sirtuin-2 (Homo sapiens) (UniProt Q8IXJ6).
T1 sequence (whole entry): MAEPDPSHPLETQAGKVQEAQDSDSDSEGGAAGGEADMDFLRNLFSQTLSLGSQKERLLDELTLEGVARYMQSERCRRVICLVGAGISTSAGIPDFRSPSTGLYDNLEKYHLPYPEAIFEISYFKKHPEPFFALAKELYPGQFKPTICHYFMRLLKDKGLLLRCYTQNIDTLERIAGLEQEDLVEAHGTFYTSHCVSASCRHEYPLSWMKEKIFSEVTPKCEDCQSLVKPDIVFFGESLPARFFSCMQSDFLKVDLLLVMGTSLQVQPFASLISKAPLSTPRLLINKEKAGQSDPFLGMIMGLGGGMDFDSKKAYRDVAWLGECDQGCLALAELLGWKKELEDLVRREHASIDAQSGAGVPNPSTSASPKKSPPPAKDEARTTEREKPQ
In words: Inhibition of SIRT2 in human Hs683 cells assessed as increase of alpha-tubulin acetylation at 5 uM after 8 hrs by Western blotting method relative to control. Format: cell-based.

Test [2] has as its target T2, NAD-dependent protein deacetylase sirtuin-1 (Homo sapiens) (UniProt Q96EB6).
T2 sequence (whole entry): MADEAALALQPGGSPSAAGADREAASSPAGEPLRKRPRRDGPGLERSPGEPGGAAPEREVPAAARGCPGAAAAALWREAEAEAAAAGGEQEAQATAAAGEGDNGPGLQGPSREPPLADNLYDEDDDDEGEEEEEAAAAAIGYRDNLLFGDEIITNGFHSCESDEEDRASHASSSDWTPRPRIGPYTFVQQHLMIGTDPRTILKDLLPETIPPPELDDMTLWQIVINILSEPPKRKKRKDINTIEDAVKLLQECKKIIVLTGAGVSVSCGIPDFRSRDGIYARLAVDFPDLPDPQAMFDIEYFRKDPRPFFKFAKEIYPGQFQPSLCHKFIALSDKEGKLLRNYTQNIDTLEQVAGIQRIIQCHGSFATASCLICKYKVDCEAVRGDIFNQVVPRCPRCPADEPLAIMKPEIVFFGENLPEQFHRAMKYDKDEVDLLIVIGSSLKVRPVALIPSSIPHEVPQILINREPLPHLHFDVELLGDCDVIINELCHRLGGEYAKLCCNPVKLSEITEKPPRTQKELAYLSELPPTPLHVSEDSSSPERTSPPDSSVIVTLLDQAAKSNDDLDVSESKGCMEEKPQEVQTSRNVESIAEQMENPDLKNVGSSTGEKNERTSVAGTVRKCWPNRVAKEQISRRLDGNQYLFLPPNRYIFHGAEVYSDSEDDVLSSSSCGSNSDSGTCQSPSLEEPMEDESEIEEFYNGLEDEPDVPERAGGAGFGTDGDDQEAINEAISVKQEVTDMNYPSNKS
In words: Inhibition of SIRT1 in human Hs683 cells assessed as increase of histone H3K56 acetylation at 10 to 25 after 8 to 24 hrs by Western blotting method. Format: cell-based. In a few lines:
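Cells treated with the compound, then histone H3K56 acetylation assessed by Western blot on histone extracts; histone H1 or Coomassie staining as loading control.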
In general terms: Immunoblotting shows a protein as a band on a membrane.

Test [3] concerns NCI/ADR-RES. In words: Growth inhibition of human NCI-ADR-RES cells after 48 hrs by SRB assay. Format: functional.
The subject of test [4] is Hs 683. In words: Potency index, ratio of AGK2 IC50 to test compound IC50 for human Hs683 cells. The class given is functional.
Test [5] in a line: Induction of senescence in human U373 cells at 5 uM after 6 days by beta-galactosidase assay relative to control. Format: functional, U-373MG ATCC. A digest of the protocol: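 Cells were kept 6 days in medium containing 5 μM compound or DMSO vehicle, then stained for senescence-associated β-galactosidase activity. Blue-stained cells were counted and expressed as a percentage of total cells counted. Two independent experiments.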

In test [6] the target is T1, NAD-dependent protein deacetylase sirtuin-2 (Homo sapiens). In words: Inhibition of SIRT2 in human Hs683 cells assessed as increase of alpha-tubulin acetylation at 1 uM after 8 hrs by Western blotting method relative to control. Format: cell-based.
Test [7] relates to MDA-MB-435. In words: Growth inhibition of human MDA-MB-435 cells after 48 hrs by SRB assay. The class given is functional. The note with it: MDA-MB-435, 48 h.
In test [8] the test system is NCI-H23. In words: Growth inhibition of human NCI-H23 cells after 48 hrs by SRB assay. The class given is functional. The conditions noted are these: NCI-H23, 48 h.
Test [9] has as its target T2, NAD-dependent protein deacetylase sirtuin-1 (Homo sapiens). Briefly: Inhibition of SIRT1 in human U373 cells assessed as increase of histone H4 acetylation at 1 uM after 8 hrs by Western blotting method relative to control. Format: cell-based.
The test system of test [10] is SW-620. In words: Growth inhibition of human SW620 cells after 48 hrs by SRB assay. The note with it: SW-620, 48 h. Format: functional. Background: Sulforhodamine B stains cellular protein and so reports cell mass.
Test [11] addresses T1, NAD-dependent protein deacetylase sirtuin-2 (Homo sapiens). In words: Inhibition of SIRT2 in human Hs683 cells assessed as increase of alpha-tubulin acetylation at 2.5 uM after 8 hrs by Western blotting method relative to control. Format: cell-based.
Test [12] relates to M14. Briefly: Growth inhibition of human M14 cells after 48 hrs by SRB assay. Format: functional. The conditions noted are these: M14, 48 h.
Test [13] deals with CAKI-1. In words: Growth inhibition of human Caki1 cells after 48 hrs by SRB assay. The note with it: CAKI-1, 48 h. Format: functional.
Test [14] has as its target T2, NAD-dependent protein deacetylase sirtuin-1 (Homo sapiens). Briefly: Inhibition of SIRT1 in human Hs683 cells assessed as increase of histone H4 acetylation at 10 to 25 after 8 to 24 hrs by Western blotting method. The class given is cell-based.
Test [15] in a line: Potency index, ratio of sirtinol IC50 to test compound IC50 for human U373 cells. Format: functional, U-373MG ATCC.
Test [16] has as its target T2, NAD-dependent protein deacetylase sirtuin-1 (Homo sapiens). Briefly: Inhibition of SIRT1 in human Hs683 cells assessed as increase of histone H4 acetylation at 10 uM after 8 hrs by Western blotting method relative to control. The class given is cell-based.
For test [17], the target named is T1, NAD-dependent protein deacetylase sirtuin-2 (Homo sapiens). Briefly: Inhibition of SIRT2 in human Hs683 cells assessed as increase of alpha-tubulin acetylation at 10 uM after 8 hrs by Western blotting method relative to control. Format: cell-based.
The test system of test [18] is SK-MEL-5. In words: Growth inhibition of human SK-MEL-5 cells after 48 hrs by SRB assay. The class given is functional. The note with it: SK-MEL-5, 48 h.
The subject of test [19] is Hs 683. Briefly: Antiproliferative activity against human Hs683 cells after 72 hrs by MTT assay. The class given is functional, cell-based. The note with it: Hs 683, 72 h. In a few lines:
(§1)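 MTT assay: cells in RPMI 1640 with 10% heat-inactivated FCS at 37 °C and 5% CO2 were seeded 24 h before treatment. They were exposed 72 h to compound at 0.01–100 μM, with DMSO as solvent.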

In test [20] the test system is A2780. In words: Antiproliferative activity against human A2780 cells after 72 hrs by MTT assay. Format: functional, cell-based. In a few lines: as §1
For orientation: Formazan colour is commonly taken as a measure of viable cells.

The subject of test [21] is MOLT-4. Briefly: Growth inhibition of human MOLT4 cells after 48 hrs by SRB assay. The class given is functional. The note with it: MOLT-4, 48 h.
The target of test [22] is T2, NAD-dependent protein deacetylase sirtuin-1 (Homo sapiens). Briefly: Inhibition of SIRT1 in human Hs683 cells assessed as increase of histone H4 acetylation after 8 hrs by Western blotting method. Format: cell-based.
In test [23] the target is Histone deacetylase 1 (Homo sapiens) (UniProt Q13547). In words: Inhibition of His-tagged recombinant human HDAC1 expressed in baculovirus expression system at 0.1 to 100 uM using Fluor-de-Lys-SIRT1 as substrate after 15 mins by fluorescence assay.

Molecules are shown by their SMILES. Calls of active or inactive are those of the source. No cut-off for these calls is given here.

Sequence of Histone deacetylase 1 (Homo sapiens) (Q13547 whole entry): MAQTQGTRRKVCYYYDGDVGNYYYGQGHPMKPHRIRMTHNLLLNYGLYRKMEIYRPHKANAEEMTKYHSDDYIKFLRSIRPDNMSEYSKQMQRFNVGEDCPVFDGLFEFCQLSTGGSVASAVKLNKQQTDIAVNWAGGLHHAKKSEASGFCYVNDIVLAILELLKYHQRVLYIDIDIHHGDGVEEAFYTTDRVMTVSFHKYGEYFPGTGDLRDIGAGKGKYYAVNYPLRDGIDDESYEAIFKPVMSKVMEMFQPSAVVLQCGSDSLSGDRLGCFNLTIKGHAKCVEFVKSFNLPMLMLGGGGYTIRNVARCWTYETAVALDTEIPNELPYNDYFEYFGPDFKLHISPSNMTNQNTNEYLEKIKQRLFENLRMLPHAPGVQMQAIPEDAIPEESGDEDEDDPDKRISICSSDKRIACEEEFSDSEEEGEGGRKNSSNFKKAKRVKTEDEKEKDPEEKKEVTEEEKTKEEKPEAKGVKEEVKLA

Turning to `CC(C)(C)OC(=O)Nc1ccc2c(c1)C(NC(=O)Nc1cccc(C#N)c1)CC(C)(C)O2` (stereo not drawn), the fold change (FC) in test [1] is 1.5; in test [6] it was 1.3; in test [9], 1.1; in test [11], 1.2; in [16], 12; in [17], 1.6. In addition, the inhibition entry in [2] and in test [14] was “Active” in each case. Besides, the concentration for 50% growth inhibition (GI50) – broadly, the concentration that inhibits growth by half – in [3] is 3.09 µM; in test [7], 1.48 µM; in test [8], 1.12 µM; in [10], 3.8 µM; in test [12], 4.17 µM; in test [13], 2.45 µM. Further, the values for the GI50 in test [18] and in test [21] were 0.427 µM and 2.09 µM, respectively. Also, the entries for the “Ratio IC50” value in test [4] and in test [15] were 6 - 14 and 6, respectively. Besides, the Activity in test [5] is 18.2%. In addition, the 50% inhibitory concentration (IC50) – broadly, the point on the concentration scale where inhibition reaches its midpoint – in test [19] was 4 to 5.8 µM. The outcome in [20] was Active. Moreover, in test [22], the inhibition entry was “Dose-dependent effect”. Besides, in test [23], the inhibition entry is “inactive”.
